Assay outcomes deposited in PubChem by several laboratories.
In the library only some 2.6% were active in any assay of this set; here they are far more common.
NR1D1 modulator = Rev-erb alpha (human) modulation; actives 0.79% (n = 370,000); activity, % at 10 µM; Rev-erbα–FITC-DNA binding, fluorescence polarization, 90 min; AID 1259318;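 active = activity above about 14%, limit read from the data; passing the limit was not always enough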
Target sequence (P20393 whole entry, looked up): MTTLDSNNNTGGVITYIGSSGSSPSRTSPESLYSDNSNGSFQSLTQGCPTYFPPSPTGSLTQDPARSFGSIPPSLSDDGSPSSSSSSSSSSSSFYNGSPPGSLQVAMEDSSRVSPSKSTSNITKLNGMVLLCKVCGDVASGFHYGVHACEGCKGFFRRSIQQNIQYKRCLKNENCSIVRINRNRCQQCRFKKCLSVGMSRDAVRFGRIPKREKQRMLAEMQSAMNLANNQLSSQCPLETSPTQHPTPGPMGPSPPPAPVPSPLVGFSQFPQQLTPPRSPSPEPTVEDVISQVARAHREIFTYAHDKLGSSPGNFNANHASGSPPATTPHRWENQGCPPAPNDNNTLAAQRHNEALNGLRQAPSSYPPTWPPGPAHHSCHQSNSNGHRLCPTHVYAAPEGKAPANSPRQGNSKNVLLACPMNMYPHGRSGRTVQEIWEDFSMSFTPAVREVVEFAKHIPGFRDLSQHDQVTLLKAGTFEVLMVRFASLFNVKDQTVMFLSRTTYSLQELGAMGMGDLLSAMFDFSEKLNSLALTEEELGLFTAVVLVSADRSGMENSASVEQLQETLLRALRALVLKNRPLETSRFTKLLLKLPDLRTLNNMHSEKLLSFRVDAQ
NR2E3 ag-1 = agonists of human NR2E3 nuclear receptor. Q9Y5X4. CHO-S Gal4-NCOR/VP16-NR2E3 two-hybrid, luciferase. inhibition of corepressor binding, % at 3.98 µM. actives 0.35% (n = 360,000). AID 602229;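 active = inhibition above the mean of all tested compounds plus 3 SD, cut at about 70% in these data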;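 also: higher means lower luciferase signal from less NR2E3 corepressor binding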
NR2E3 ag-2 = activates human photoreceptor nuclear receptor NR2E3. inhibition of corepressor binding, % at 4.78 µM. GST-NR2E3/biotin-RetCOR TR-FRET, 1536-well. actives 0.12% (n = 320,000);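 active = percent inhibition above the cutoff of mean plus 3 SD of all tested compounds, set per screening campaign, cut at about 20% in these data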
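Material: NR2E3–RetCOR corepressor complex | Quantity: 1.35 nM GST-tagged NR2E3 final | Schedule: 5 h at 4 °C | Replication: Singlicate compound wells | Reagent: RetCOR corepressor, biotinylated, 7 nM | Controls: Biotin wells as high control, 0.6% DMSO wells as low control | Signal: TR-FRET, Eu(K)-anti-GST donor, streptavidin-D2 acceptor, ex 340, em 617/671 nm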
rCAG binder = molecules binding r(CAG) RNA repeats. r(CAG) RNA repeat, TO-PRO-1 dye displacement fluorescence. inhibition, % at 3 µM. actives 1.3% (n = 370,000). AID 651821;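 active = inhibition above the plate cutoff, the mean of all test compounds on that plate plus 3 SD, cut at about 35% in these data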;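 also: higher means more dye released from RNA so lower well fluorescence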
PG9 binder = binds the HIV-1 gp120 antibody PG9; TR-FRET gp120-PG9 antibody binding; inhibition, % at 6.7 µM; actives 0.43% (n = 360,000); AID 624416; in the data active = inhibition above about 8.5%
NR2E3 ag confirm = NR2E3 agonism confirmed in two-hybrid assay; actives 51% (n = 2,300); shares compounds with NR2E3 ag-1; AID 624378; inhibition, % at 3.98 µM; CHO-S mammalian two-hybrid NR2E3-NCOR, luciferase luminescence;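 active = average inhibition above a cutoff equal to the mean inhibition of all tested compounds plus one SD, cut at about 70% in these data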
GAL4-VP16 luc = GAL4-VP16 reporter inhibition in NR2E3 agonist counterscreen. shares compounds with NR2E3 ag-1. CHO-S GAL4-VP16 luciferase reporter, luminescence. inhibition, % at 3.98 µM. actives 29% (n = 2,300). AID 624379;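 active = mean inhibition above a cutoff equal to the average over all tested compounds plus one standard deviation, cut at about 70% in these data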;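 also: luciferase from a UAS reporter driven by GAL4-VP16 transactivation; higher means less reporter light so more repression of VP16 activity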
PG9 bind confirm = confirmation of small molecules binding HIV-1 gp120 antibody PG9; actives 90% (n = 1,500); inhibition, % at 6.7 µM; shares compounds with PG9 binder; TR-FRET PG9 antibody binding, biochemical; AID 651571; in the data active = inhibition above about 9%
PGV04 Ab binding = binds control antibody PGV04 in PG9 binder counter-screen; TR-FRET PGV04 antibody-gp120 binding, biochemical; inhibition, % at 6.7 µM; AID 651604; actives 95% (n = 1,500); shares compounds with PG9 binder; in the data active = inhibition above about 9.5%
rCAG binder conf = r(CAG) RNA repeat binding, confirmation; actives 70% (n = 4,300); inhibition, % at 3 µM; shares compounds with rCAG binder; TO-PRO-1 dye displacement fluorescence;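 active = inhibition above a per-plate cutoff, the mean inhibition of sample wells plus 3 SD, cut at about 35% in these data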;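 also: loss of TO-PRO-1 fluorescence as compound displaces dye from 1x1 AA loop RNA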
dCAG dye counter = counter-screen for rCAG RNA binders: DNA CAG dye complex inhibitors. actives 94% (n = 4,300). inhibition, % at 3 µM. shares compounds with rCAG binder. d(CAG) DNA oligo TO-PRO-1 dye displacement, fluorescence. AID 652068;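 active = inhibition above its plate's cutoff, the mean test-well inhibition plus 3 SD, cut at about 4.8% in these data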;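 also: hits displace the dye from DNA and so lower well fluorescence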
NR1D1 mod conf = confirmation of modulators of human Rev-erb alpha DNA binding; shares compounds with NR1D1 modulator; Rev-erb alpha FITC-DNA binding, fluorescence polarization, 90 min; activation, % at 25 µM; actives 61% (n = 3,000);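 active = activation at or above a set limit, or at least 3 SD above the negative control mean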
RORg counter = counter-screen for Rev-erb alpha modulators: RORgamma DNA binding; purified RORgamma protein-FITC-DNA binding, fluorescence polarization; shares compounds with NR1D1 modulator; actives 8% (n = 910); IC50, µM;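 active = Compounds whose fitted half-maximal concentration for disrupting protein-DNA binding is below 10 micromolar; the record names Rev-erb in its text, so the target is in doubt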
Each line names hits and unclear results; the compound was inactive in the other large screens (follow-up assays come after a bar, where shown).

CCn1nc(C)cc1C(=O)NC1CCCc2c1cnn2-c1ccc(C)c(C)c1 (stereo not given)	none | NR2E3 ag confirm inactive | GAL4-VP16 luc inactive
CC(C)OC(=O)C(=O)NNc1ccccc1	none | NR2E3 ag confirm inactive | GAL4-VP16 luc inactive
CCN1/C(=C/c2ccc3cc(C)ccc3[n+]2CC)Sc2cc(C)ccc21	NR1D1 modulator 28.6, NR2E3 ag-1 89.5 (no result: NR2E3 ag-2) | NR2E3 ag confirm 99.8 | GAL4-VP16 luc 84.5 | NR1D1 mod conf 51.3 | RORg counter inactive
Cc1c(C)c2cccnc2c2ncccc12	NR2E3 ag-1 79 (no result: NR1D1 modulator, rCAG binder, PG9 binder) | NR2E3 ag confirm inactive | GAL4-VP16 luc inactive
CCn1c2ccccc2c2cc(NC(=O)CSc3nnnn3-c3ccccc3)ccc21	NR1D1 modulator 38.7, PG9 binder 10.5 | NR2E3 ag confirm inactive | GAL4-VP16 luc inactive | PG9 bind confirm 9.2 | PGV04 Ab binding 17.6 | NR1D1 mod conf 24.2
CCN(CC)c1ccc(S(=O)(=O)Nc2cc(Cl)ccc2Cl)cc1NC(=S)NC(=O)C1CCCC1	rCAG binder 65 | NR2E3 ag confirm inactive | GAL4-VP16 luc inactive | rCAG binder conf 71 | dCAG dye counter 35
Cn1ncc(C#N)c1NC(=O)C1CC(c2ccc(Cl)c(Cl)c2)=NO1 (stereo not given)	none
O=C(O)/C(=C\c1cccc(O)c1)c1ccc(S(=O)(=O)N2CCCC2)s1	none
O=S(=O)(Nc1nc(-c2ccccc2)cs1)c1cc(Cl)ccc1Cl	rCAG binder 80.1 | NR2E3 ag confirm inactive | GAL4-VP16 luc inactive | rCAG binder conf 73.5 | dCAG dye counter 38.0
Cc1ccc(S(=O)(=O)N2[C@@H](c3ccc(F)cc3)C(C(=O)O)=CC[C@H]2c2ccc(C(C)C)cc2)cc1	NR2E3 ag-1 72.9, rCAG binder 81.9 | NR2E3 ag confirm inactive | GAL4-VP16 luc inactive | rCAG binder conf 79.7 | dCAG dye counter 44.1
COc1ccc(S(=O)(=O)N2CCCCC2)cc1NC(=S)Nc1cccc(Cl)c1C	NR2E3 ag-1 80 | NR2E3 ag confirm 89 | GAL4-VP16 luc inactive
CCCCN(CC)S(=O)(=O)c1ccc(C(=O)N=c2sc3cc(NC(C)=O)ccc3n2C)cc1	none
COc1ccc(Cl)cc1NC(=S)NNC(=O)C1(C)CC1(Cl)Cl (stereo not given)	rCAG binder 43.0 | NR2E3 ag confirm inactive | GAL4-VP16 luc inactive | rCAG binder conf inactive | dCAG dye counter 5.5
CC(=O)N1CCCc2cc(S(=O)(=O)N3CCCC(C(=O)N4CCN(c5cc(C)ccc5C)CC4)C3)ccc21 (stereo not given)	NR1D1 modulator 17.3, NR2E3 ag-1 98.5 | NR2E3 ag confirm 90.5 | GAL4-VP16 luc 79.5 | NR1D1 mod conf 17.9
C[C@@H]1CN([C@H](C)CO)C(=O)c2c(c3ccccc3n2C)-c2ccccc2CO[C@H]1CN(C)C(=O)CCC(F)(F)F	none (no result: NR2E3 ag-2)
Cc1cc(-n2c(C)cc(C(=O)CSc3[nH]c(=O)cc(C(F)(F)F)c3C#N)c2C)no1	NR2E3 ag-1 98, rCAG binder 42 | NR2E3 ag confirm 99 | GAL4-VP16 luc 89 | rCAG binder conf 38 | dCAG dye counter 9.1
O=C(Cn1cnc2c(OCc3ccccc3)ncnc21)NCc1ccc2[nH]ccc2c1	none (no result: NR2E3 ag-2)
COC(=O)c1c(-c2ccccc2)csc1N	none
CCCS(=O)(=O)c1cnc(C2COc3ccccc3O2)nc1N (stereo not given)	none | NR2E3 ag confirm inactive | GAL4-VP16 luc inactive
Cc1cc(=O)n2[nH]c(-c3ccsc3-n3c(C)ccc3C)cc2n1	none
COC(=O)c1ccc2nc(Nc3nc4c(F)cc(F)cc4s3)sc2c1	NR1D1 modulator 37.6 | NR2E3 ag confirm inactive | GAL4-VP16 luc inactive | NR1D1 mod conf 33.0 | RORg counter inactive
CCCN(C(=O)Cc1csc(-c2ccccc2)n1)C1CCS(=O)(=O)C1 (stereo not given)	none
COCCOC(=O)c1[nH]c2c(c1C)C(=O)CC(c1cc(OC)c(OC)c(OC)c1)C2 (stereo not given)	none
C#CCN(C(=O)C1CCC(=O)N(CCc2cccc(F)c2)C1)C1CCCCC1 (stereo not given)	none (no result: NR2E3 ag-2)
COCCN(Cc1cc2cc3c(cc2nc1Cl)OCO3)C(=O)Nc1ccc(F)cc1	none (no result: NR1D1 modulator) | NR2E3 ag confirm inactive | GAL4-VP16 luc inactive
CCCCCCCCCCCCN1[C@@H](CC(=O)O)c2cc(F)ccc2S1(=O)=O	NR2E3 ag-1 95, rCAG binder 76 | NR2E3 ag confirm 94 | GAL4-VP16 luc inactive | rCAG binder conf 68 | dCAG dye counter 24
Clc1ccccc1Nc1nc(NCc2ccccc2)nc2ccsc12	NR1D1 modulator 21.4, PG9 binder 18.1 (no result: NR2E3 ag-2) | NR2E3 ag confirm inactive | GAL4-VP16 luc inactive | PG9 bind confirm 27.1 | PGV04 Ab binding 35.6 | NR1D1 mod conf inactive
Cc1ccc(-c2nc(NC(=O)CSc3nnnn3-c3ccccc3)ns2)cc1	NR1D1 modulator 17.7, NR2E3 ag-1 72.9, PG9 binder 13.0 | NR2E3 ag confirm 99.9 | GAL4-VP16 luc inactive | PG9 bind confirm inactive | PGV04 Ab binding inactive | NR1D1 mod conf inactive
Cc1ccc(S(=O)(=O)N(CC(=O)Nc2ccccc2C(=O)O)c2cccc(Cl)c2C)cc1	NR2E3 ag-1 90, rCAG binder 78 | NR2E3 ag confirm 98 | GAL4-VP16 luc inactive | rCAG binder conf 82 | dCAG dye counter 52
